Results published in ChEMBL document CHEMBL5244263, “Studies on fragment-based design of allosteric inhibitors of human factor XIa” (Bioorg Med Chem, 2020).
The source made the active and inactive calls. The rule behind the calls is not given here.

Experiments:
[1] = target: T1, Coagulation factor XI (Homo sapiens, UniProt P03951); assay: Inhibition of human FXIa using S-2366 as chromogenic substrate preincubated with enzyme for 10 mins followed by substrate addition by spectrophotometric analysis
[2] = target: T1, Coagulation factor XI; assay: Inhibition of human FXIa using S-2366 as chromogenic substrate preincubated with enzyme for 10 mins followed by substrate addition by spectrophotometric analysis relative to control; set-up: concentration or dose not given beside the values
Outline: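 hFXIa (0.765 nM final) preincubated with inhibitor or reference solution for 10 min at 37 °C in pH 7.4 buffer (50 mM Tris-HCl, 150 mM NaCl, 0.1% PEG8000, 0.02% Tween80). S-2366 (345 μM final) then added, and residual activity read on a microplate reader.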

[3] = target: Prothrombin (Homo sapiens) (UniProt P00734); assay: Inhibition of human thrombin at 500 uM by chromogenic substrate hydrolysis assay
[4] = target: T2, Coagulation factor VII (Homo sapiens) (UniProt P08709); assay: Inhibition of FVIIa (unknown origin) at 500 uM by chromogenic substrate hydrolysis assay
T2 sequence (whole entry): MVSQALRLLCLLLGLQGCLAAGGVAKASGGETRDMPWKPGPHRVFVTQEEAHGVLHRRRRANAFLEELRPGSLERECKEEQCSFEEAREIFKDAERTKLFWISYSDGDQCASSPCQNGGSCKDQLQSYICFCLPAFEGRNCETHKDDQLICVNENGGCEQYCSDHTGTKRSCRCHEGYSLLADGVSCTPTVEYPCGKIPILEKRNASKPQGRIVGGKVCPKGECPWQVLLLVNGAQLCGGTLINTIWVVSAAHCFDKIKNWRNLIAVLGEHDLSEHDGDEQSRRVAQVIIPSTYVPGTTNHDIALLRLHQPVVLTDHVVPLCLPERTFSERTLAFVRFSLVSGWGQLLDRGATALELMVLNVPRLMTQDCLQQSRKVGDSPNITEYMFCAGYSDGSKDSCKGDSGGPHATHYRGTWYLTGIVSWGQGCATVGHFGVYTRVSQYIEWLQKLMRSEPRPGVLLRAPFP

[5] = target: Coagulation factor IX (Homo sapiens) (UniProt P00740); assay: Inhibition of human FIXa at 500 uM by chromogenic substrate hydrolysis assay
[6] = target: Plasma kallikrein (Homo sapiens) (UniProt P03952); assay: Inhibition of Kallikrein in human plasma at 500 uM by chromogenic substrate hydrolysis assay; assay type: cell-free
[7] = target: Chymotrypsinogen A (Bos taurus) (UniProt P00766); assay: Inhibition of bovine alpha-chymotrypsin at 500 uM by chromogenic substrate hydrolysis assay
[8] = species: Homo sapiens; assay: Selectivity for inhibition of human FXIa over human thrombin
[9] = species: Homo sapiens; assay: Selectivity for inhibition of human FXIa over FVIIa (unknown origin)
[10] = species: Homo sapiens; assay: Selectivity for inhibition of human FXIa over human FIXa
[11] = species: Homo sapiens; assay: Selectivity for inhibition of human FXIa over human FXa
[12] = species: Homo sapiens; assay: Selectivity for inhibition of human FXIa over Kallikrein in human plasma; assay type: cell-free
[13] = Selectivity for inhibition of human FXIa over bovine trypsin
[14] = Selectivity for inhibition of human FXIa over bovine alpha-chymotrypsin
[15] = target: Coagulation factor X (Homo sapiens) (UniProt P00742); assay: Inhibition of human FXa using methoxycarbonyl-D-cyclohexylglycyl-Gly-Arg-p-nitroanilide as substrate at >200 uM by chromogenic substrate hydrolysis assay
[16] = species: Bos taurus; assay: Inhibition of bovine trypsin using S-2222 as chromogenic substrate at >200 uM by chromogenic substrate hydrolysis assay
[17] = target: Coagulation factor X (Homo sapiens) (UniProt P00742); assay: Inhibition of human FXa using methoxycarbonyl-D-cyclohexylglycyl-Gly-Arg-p-nitroanilide as substrate at 500 uM by chromogenic substrate hydrolysis assay
[18] = species: Bos taurus; assay: Inhibition of bovine trypsin using S-2222 as chromogenic substrate at 500 uM by chromogenic substrate hydrolysis assay

Coagulation factor X (Homo sapiens), sequence (P00742 41-179 limits assumed): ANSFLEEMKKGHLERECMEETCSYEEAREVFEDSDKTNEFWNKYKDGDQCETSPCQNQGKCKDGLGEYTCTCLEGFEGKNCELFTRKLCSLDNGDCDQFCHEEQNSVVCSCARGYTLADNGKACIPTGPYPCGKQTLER
Coagulation factor X (Homo sapiens), sequence (P00742 235-488 limits assumed): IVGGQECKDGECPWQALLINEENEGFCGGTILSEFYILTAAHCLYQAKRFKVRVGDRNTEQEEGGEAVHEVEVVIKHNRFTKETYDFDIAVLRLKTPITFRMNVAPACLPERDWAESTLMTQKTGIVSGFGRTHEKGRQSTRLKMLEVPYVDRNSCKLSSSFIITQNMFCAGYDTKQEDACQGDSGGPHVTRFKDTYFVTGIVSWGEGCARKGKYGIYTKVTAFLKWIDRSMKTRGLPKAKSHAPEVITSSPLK
Coagulation factor IX (Homo sapiens), sequence (P00740 47-191 limits assumed): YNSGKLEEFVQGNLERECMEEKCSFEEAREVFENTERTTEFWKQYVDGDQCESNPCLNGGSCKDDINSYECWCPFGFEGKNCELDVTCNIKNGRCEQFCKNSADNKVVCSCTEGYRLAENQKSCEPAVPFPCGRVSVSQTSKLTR
Coagulation factor IX (Homo sapiens), sequence (P00740 227-461 limits assumed): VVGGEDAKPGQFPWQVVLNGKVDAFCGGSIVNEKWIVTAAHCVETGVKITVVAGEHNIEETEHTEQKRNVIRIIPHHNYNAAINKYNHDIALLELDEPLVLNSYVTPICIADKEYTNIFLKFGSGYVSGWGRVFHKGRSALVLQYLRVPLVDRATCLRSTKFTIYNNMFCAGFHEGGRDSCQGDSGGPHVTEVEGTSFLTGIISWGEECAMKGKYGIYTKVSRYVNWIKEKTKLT
T1 sequence (P03951 19-387 limits assumed): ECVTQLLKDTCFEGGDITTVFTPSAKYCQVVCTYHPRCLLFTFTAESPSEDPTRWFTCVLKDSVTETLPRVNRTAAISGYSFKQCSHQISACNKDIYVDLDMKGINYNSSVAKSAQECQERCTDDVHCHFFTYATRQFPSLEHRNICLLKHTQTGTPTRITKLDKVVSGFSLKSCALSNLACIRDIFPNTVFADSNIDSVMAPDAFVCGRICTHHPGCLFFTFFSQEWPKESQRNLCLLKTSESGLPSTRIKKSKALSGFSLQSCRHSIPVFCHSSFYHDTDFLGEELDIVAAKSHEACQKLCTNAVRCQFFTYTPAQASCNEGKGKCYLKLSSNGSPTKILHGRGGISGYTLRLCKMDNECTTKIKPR
T1 sequence (P03951 388-625 limits assumed): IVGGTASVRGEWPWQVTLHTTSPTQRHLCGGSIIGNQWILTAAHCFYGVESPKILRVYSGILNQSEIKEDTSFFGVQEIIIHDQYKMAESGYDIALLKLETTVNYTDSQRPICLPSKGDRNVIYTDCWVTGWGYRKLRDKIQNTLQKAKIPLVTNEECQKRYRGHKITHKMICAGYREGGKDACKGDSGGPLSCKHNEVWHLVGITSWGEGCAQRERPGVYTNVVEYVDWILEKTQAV
Plasma kallikrein (Homo sapiens), sequence (P03952 20-390 limits assumed): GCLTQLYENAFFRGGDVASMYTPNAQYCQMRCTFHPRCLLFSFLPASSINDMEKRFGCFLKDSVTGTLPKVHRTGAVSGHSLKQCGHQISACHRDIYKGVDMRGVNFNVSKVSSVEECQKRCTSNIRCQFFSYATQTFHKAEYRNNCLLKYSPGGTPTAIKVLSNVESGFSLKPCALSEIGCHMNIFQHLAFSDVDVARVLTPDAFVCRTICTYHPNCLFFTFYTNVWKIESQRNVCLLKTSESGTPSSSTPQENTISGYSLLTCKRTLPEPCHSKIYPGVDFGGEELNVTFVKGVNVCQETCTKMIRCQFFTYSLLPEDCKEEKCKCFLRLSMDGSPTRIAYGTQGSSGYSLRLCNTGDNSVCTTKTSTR
Plasma kallikrein (Homo sapiens), sequence (P03952 391-638 limits assumed): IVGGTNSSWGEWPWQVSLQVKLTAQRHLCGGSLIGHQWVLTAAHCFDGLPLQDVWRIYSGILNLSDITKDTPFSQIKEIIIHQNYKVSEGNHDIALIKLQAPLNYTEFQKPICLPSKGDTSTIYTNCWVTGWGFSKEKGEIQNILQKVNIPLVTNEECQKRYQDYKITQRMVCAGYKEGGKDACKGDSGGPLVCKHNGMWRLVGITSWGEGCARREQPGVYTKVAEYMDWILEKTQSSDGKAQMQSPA

Row | Structure (SMILES) | IC50 [1] [µM] | inhibition [2] [%] | inhibition [3] | inhibition [4] | inhibition [5] | inhibition [6] | inhibition [7] | Selectivity ratio [8] | Selectivity ratio [9] | Selectivity ratio [10] | Selectivity ratio [11] | Selectivity ratio [12] | Selectivity ratio [13] | Selectivity ratio [14] | inhibition [15] | inhibition [16] | inhibition [17] | inhibition [18]
1 | O=c1c2ccccc2nc(-c2ccc(OS(=O)(=O)O)cc2)n1CCCCCCCCCCCn1c(-c2ccc(OS(=O)(=O)O)cc2)nc2ccccc2c1=O | 14.5 | 96 | inactive | inactive | inactive | inactive | inactive | > 63 | > 63 | > 63 | > 25 | > 63 | > 25 | > 63 | Active | Active |  | 
2 | O=c1c2ccccc2nc(-c2cccc(OS(=O)(=O)O)c2)n1CCCCCCn1c(-c2cccc(OS(=O)(=O)O)c2)nc2ccccc2c1=O | 53 | 96 | inactive | inactive | inactive | inactive | inactive | > 63 | > 63 | > 63 | > 63 | > 63 | > 63 | > 63 |  |  | inactive | inactive
3 | O=c1c2ccccc2nc(-c2ccc(OS(=O)(=O)O)cc2)n1CCCCCCCCCn1cc(Cn2c(-c3ccc(OS(=O)(=O)O)cc3)nc3ccccc3c2=O)nn1 | 34 | 100 | inactive | inactive | inactive | inactive | inactive | > 63 | > 63 | > 63 | > 63 | > 63 | > 63 | > 63 |  |  | inactive | inactive
4 | O=c1c2ccccc2nc(-c2cccc(OS(=O)(=O)O)c2)n1Cc1cccc(Cn2c(-c3cccc(OS(=O)(=O)O)c3)nc3ccccc3c2=O)c1 | 60 | 92 | inactive | inactive | inactive | inactive | inactive | > 63 | > 63 | > 63 | > 63 | > 63 | > 63 | > 63 |  |  | inactive | inactive
5 | O=c1c2ccccc2nc(-c2ccc(OS(=O)(=O)O)cc2)n1CCCCCCCCn1cc(Cn2c(-c3ccc(OS(=O)(=O)O)cc3)nc3ccccc3c2=O)nn1 | 39 | 100 | inactive | inactive | inactive | inactive | inactive | > 63 | > 63 | > 63 | > 63 | > 63 | > 63 | > 63 |  |  | inactive | inactive
6 | O=c1c2ccccc2nc(-c2cccc(OS(=O)(=O)O)c2)n1Cc1ccc(Cn2c(-c3cccc(OS(=O)(=O)O)c3)nc3ccccc3c2=O)cc1 | 248 | 100 | inactive | inactive | inactive | inactive | inactive | > 63 | > 63 | > 63 | > 63 | > 63 | > 63 | > 63 |  |  | inactive | inactive
7 | O=c1c2ccccc2nc(-c2ccc(OS(=O)(=O)O)cc2)n1CCCCCCCCCCCCn1cc(Cn2c(-c3ccc(OS(=O)(=O)O)cc3)nc3ccccc3c2=O)nn1 | 35 | 112 | inactive | inactive | inactive | inactive | inactive | > 63 | > 63 | > 63 | > 63 | > 63 | > 63 | > 63 |  |  | inactive | inactive

Further molecules by falling IC50 [1], results first:

Row | IC50 [1] [µM] | inhibition [2] [%] | inhibition [3] | inhibition [4] | inhibition [5] | inhibition [6] | inhibition [7] | Selectivity ratio [8] | Selectivity ratio [9] | Selectivity ratio [10] | Selectivity ratio [11] | Selectivity ratio [12] | Selectivity ratio [13] | Selectivity ratio [14] | inhibition [15] | inhibition [16] | inhibition [17] | inhibition [18] | Structure (SMILES)
8 | 76 | 96 | inactive | inactive | inactive | inactive | inactive | > 63 | > 63 | > 63 | > 63 | > 63 | > 63 | > 63 |  |  | inactive | inactive | O=c1c2ccccc2nc(-c2ccc(OS(=O)(=O)O)cc2)n1Cc1cccc(Cn2c(-c3ccc(OS(=O)(=O)O)cc3)nc3ccccc3c2=O)c1
9 | 57 | 87 | inactive | inactive | inactive | inactive | inactive | > 63 | > 63 | > 63 | > 63 | > 63 | > 63 | > 63 |  |  | inactive | inactive | O=c1c2ccccc2nc(-c2ccc(OS(=O)(=O)O)cc2)n1Cc1ccccc1Cn1c(-c2ccc(OS(=O)(=O)O)cc2)nc2ccccc2c1=O
10 | 49 | 92 | inactive | inactive | inactive | inactive | inactive | > 63 | > 63 | > 63 | > 63 | > 63 | > 63 | > 63 |  |  | inactive | inactive | O=c1c2ccccc2nc(-c2ccc(OS(=O)(=O)O)cc2)n1CCCCCn1c(-c2ccc(OS(=O)(=O)O)cc2)nc2ccccc2c1=O
11 | 34 | 87 | inactive | inactive | inactive | inactive | inactive | > 63 | > 63 | > 63 | > 63 | > 63 | > 63 | > 63 |  |  | inactive | inactive | O=c1c2ccccc2nc(-c2ccc(OS(=O)(=O)O)cc2)n1CCCCCCn1c(-c2ccc(OS(=O)(=O)O)cc2)nc2ccccc2c1=O
